Shown are actives, neighbours in structure and some others; about 2.5% of the full set was active somewhere.
PG9 Ab binder – small molecules binding HIV-1 gp120 antibody PG9. TR-FRET gp120-PG9 antibody binding. inhibition, % at 6.7 µM. 360,000 tested, 0.43% active; in the data active = inhibition above about 8.5%
NTR1 ag – activates human neurotensin receptor 1; P30989; NTR1-U2OS beta-arrestin-GFP spot imaging, agonist mode; activation, % at 20 µM; 330,000 tested, 0.17% active; AID 493036;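 active = activation at or above 40% of the spot to cytoplasm intensity ratio, with at least 20 cells analyzed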
Rev-erbA mod – Rev-erb alpha (human) modulation. P20393. Rev-erbα–FITC-DNA binding, fluorescence polarization, 90 min. activity, % at 10 µM. 370,000 tested, 0.79% active;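 active = activity above about 14%, limit read from the data; passing the limit was not always enough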
MC4R ag barr – agonists of human melanocortin 4 receptor (MC4R) beta-arrestin | P32245 | 360,000 tested, 0.98% active | activation, % at 8.9 µM | U2OS MC4R beta-arrestin complementation, luminescence; percent of melanotan II response, DMSO zero;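 active = activation above a per-plate cutoff, the mean activation of sample wells on that plate plus 3 SD, cut at about 8% in these data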
Target sequence (P32245 whole entry, looked up): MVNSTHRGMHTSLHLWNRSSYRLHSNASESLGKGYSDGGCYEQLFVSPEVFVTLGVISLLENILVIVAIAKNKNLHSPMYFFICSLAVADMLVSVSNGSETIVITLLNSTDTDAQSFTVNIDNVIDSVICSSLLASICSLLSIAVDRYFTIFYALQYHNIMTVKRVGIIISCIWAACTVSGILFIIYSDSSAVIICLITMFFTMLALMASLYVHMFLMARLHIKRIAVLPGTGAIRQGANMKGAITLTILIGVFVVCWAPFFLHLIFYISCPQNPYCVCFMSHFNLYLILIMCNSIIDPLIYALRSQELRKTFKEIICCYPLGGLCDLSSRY
MC4R antagonist – antagonists of human melanocortin 4 receptor (MC4R). 360,000 tested, 0.48% active. P32245. inhibition, % at 6.5 µM. MC4R-expressing cells, MTII-stimulated cAMP, LANCE TR-FRET;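 active = inhibition above its plate's cutoff, the mean of tested wells on that plate plus 3 SD, cut at about 29% in these data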
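Assay system: U2OS-MC4R stable cell line; Also added: Melanotan II; Technique: Eu-cAMP/anti-cAMP TR-FRET, emission 671 nm; Times: 30-min compound, 1-h challenge, 1-h detection, room temperature.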
U2OS cAMP counter – U2OS forskolin cAMP inhibition counter-screen. inhibition, % at 6.5 µM. shares compounds with MC4R antagonist. 1,600 tested, 26% active. parental U2OS, LANCE TR-FRET;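 active = mean inhibition over triplicates above the low-control well mean plus 3 SD, set per campaign, cut at about 13% in these data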;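 note: signal is single emission at 671 nm which falls as cellular cAMP rises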
MC4R cAMP antag – human MC4R cAMP antagonism confirmation; shares compounds with MC4R antagonist; MC4R-expressing cells, MTII-stimulated cAMP, TR-FRET; inhibition, % at 6.5 µM; 1,600 tested, 27% active; in the data active = inhibition above about 29%
Hits are given with their value; . = inactive; / = no result given.

SMILES	PG9 Ab binder	NTR1 ag	Rev-erbA mod	MC4R ag barr	MC4R antagonist	U2OS cAMP counter	MC4R cAMP antag
COc1ccc(Oc2c(Cl)cnn(-c3ccc(C)cc3)c2=O)cc1	.	.	.	.	59	36	82
CC(C)(C)CC(C)(C)c1ccc(O)c(Cc2ccc(Cl)cc2Cl)c1	.	/	.	.	44	.	.
COc1cc2oc(=O)cc(-c3ccc(-c4ccc(C)cc4)cc3)c2c(OC)c1OC	.	.	.	.	.	/	/
Cn1ccsc1=NC(=O)c1ccc(S(C)(=O)=O)c([N+](=O)[O-])c1	.	.	.	.	33	.	31
O=C(CS(=O)c1ccc(C(F)(F)F)cc1[N+](=O)[O-])Oc1ccc(Cl)cc1 (stereo unspecified)	.	.	.	.	33.4	.	.
COc1cccc2sc(Nc3nnc(-c4ccccc4Cl)o3)nc12	.	.	.	.	.	/	/
CCC1=NN2C(=N)/C(=C\c3cccn3-c3ccc(C)cc3C)C(=O)N=C2S1	.	.	.	.	44	.	.
N#CCC[C@H]1CC[C@]2(CCCN(Cc3ccc(Br)cc3)C2)O1	/	/	.	/	/	/	/
Cn1ccsc1=NC(=O)c1ccc(Cl)c([N+](=O)[O-])c1	.	.	.	.	35	.	.
CCCc1nnc(NC(=O)c2nc(S(=O)(=O)Cc3cccc(C)c3)ncc2Cl)s1	.	.	.	.	37.7	24.9	47.4
O=C(C(=O)N1CCC(CNC(=O)c2sc3ccccc3c2Cl)CC1)c1cccs1	.	/	.	/	/	/	/
COc1ccc(-c2ccc3c(N)c(C(=O)c4cccc(OC)c4)sc3n2)cc1	.	.	.	.	.	/	/
COc1ccc(-c2cc(C(=O)N(C3CCCCC3)C3CCCCC3)no2)cc1	/	/	.	/	/	/	/
COc1ccc(-n2cccc2/C=C2\C(=N)N3N=C(c4ccco4)SC3=NC2=O)cc1	.	.	.	.	.	/	/
Cc1ccsc1C1C(C#N)=C(N)Oc2n[nH]c(C)c21 (stereo unspecified)	.	.	.	.	28.7	.	.
Cc1ccc(S(=O)(=O)NCC(=O)OCc2nnc(-c3ccccc3)o2)cc1	.	.	.	.	29.6	.	.
CC(=O)N1CCN(c2ccc(NC(=O)c3ccc4c(c3)OCCO4)cc2Cl)CC1	.	.	.	.	.	/	/
CCN(CC)C(=O)CC[C@@H]1CC[C@]2(CCCN(C(=O)c3ccno3)C2)O1	/	/	.	/	/	/	/
COc1ccc(-c2c(C)[nH]n3c(=O)c(Cc4ccccc4)c(C)nc23)cc1OC	.	.	.	.	30.7	.	.
CCOC(=O)[C@@]12CN(C(=O)OC(C)(C)C)CC=C1N(Cc1ccc(OC)cc1)C(=O)[C@H]2CC(=O)NCc1cccc(C(F)(F)F)c1	/	/	.	/	/	/	/
CN(C)CC(=O)N[C@H]1C[C@@H]2O[C@@H](CO)CC[C@@H]2O[C@@H]1CCc1ccc(C2=CCCCC2)cc1	/	/	.	/	/	/	/
CCOC(=O)[C@]12CCCCC/C=C\1N(CCc1ccc(Cl)cc1)C(=O)[C@H]2CC(=O)NCc1cccc(C(F)(F)F)c1	/	/	.	/	/	/	/
COc1ccc(CCn2c(C)cc(C(=O)CCl)c2C)cc1OC	.	.	.	.	29.9	.	.
O=C(NCCN1CCOCC1)c1ccc(/C=C2\Sc3ccccc3N(Cc3ccccc3F)C2=O)cc1	.	.	.	.	.	/	/
CCn1c(CO)nc2c1c(=O)[nH]c(=O)n2Cc1ccccc1	.	.	.	.	31.1	.	.
SMILES	PG9 Ab binder	NTR1 ag	Rev-erbA mod	MC4R ag barr	MC4R antagonist	U2OS cAMP counter	MC4R cAMP antag
CCCC1CCC2(CC1)CCC2OC(=S)NCc1ccc(Cl)cc1 (stereo unspecified)	/	/	.	/	/	/	/
Cc1ccc(S(=O)(=O)NCC(=O)OCC(=O)Nc2ccccc2OC(F)F)cc1	.	.	.	.	33	13	29
Cc1n[nH]c(=S)n(NC(=O)/C=C/C(=O)Nn2c(=S)[nH]nc(C)c2=O)c1=O	.	/	.	.	.	/	/
COC(=O)CSc1nnc(-c2ccc(S(=O)(=O)N3CCCCC3)cc2)o1	.	.	.	.	33.5	.	44.5
COC(=O)c1ccc(NC(=O)c2ccc(NS(=O)(=O)c3cccc4cccnc34)cc2)cc1	/	.	/	.	30	.	.
Cc1cc(NS(=O)(=O)c2ccc(NC(=O)/C=C/c3ccc(Br)cc3)cc2)no1	.	.	.	.	.	/	/
CC(=O)c1sc(-c2ccccc2)cc1NS(=O)(=O)c1ccc(C)cc1	.	.	.	.	35	32	57
O=C(COc1ccc([N+](=O)[O-])cc1)Nc1ccc2c(c1)OCO2	.	.	.	.	32	.	.
COC(=O)c1cc([N+](=O)[O-])c(-n2ccnc2)c([N+](=O)[O-])c1	.	.	.	.	30.6	.	.
COC(=O)c1ccc(CN2CCc3ccc(NC(=O)c4ccncc4)cc3C2)cc1	.	.	.	.	29.0	.	.
COC(=O)C1=C(C)N(C)C(=NCc2ccc(C(F)(F)F)cc2)NC1c1cccc(Cl)c1 (stereo unspecified)	.	/	.	/	/	/	/
COc1ccccc1CNC(=O)C(C)Sc1ccsc1[N+](=O)[O-] (stereo unspecified)	.	.	.	.	30	.	.
c1ccc(-c2ccc(C3=Nn4c(nnc4-c4ccccn4)SC3)cc2)cc1	/	/	.	/	/	/	/
O=C(CSc1nnc(-c2ccccc2)n1-c1ccc(Cl)cc1)Nc1ccccc1-c1ccccc1	/	/	.	/	/	/	/
CN1CCC(N[C@@H](Cc2c[nH]c3ccccc23)C(=O)NCCCc2ccccc2)(C(=O)NCCc2c[nH]c3ccccc23)CC1	/	/	.	/	/	/	/
COc1ccc(S(=O)(=O)N[C@@H](C)C(=O)OCC(=O)Nc2cc3oc4ccccc4c3cc2OC)cc1	.	.	.	.	35	23	39
Clc1ccc(-c2nnc(-c3ccco3)nc2N2CCCCC2)cc1	.	.	.	.	29.4	.	.
CC(C)=CCc1c(O)cc(O)c2c1OC(c1ccc(O)cc1)CC2=O (stereo unspecified)	.	.	.	.	.	/	/
CCOC(=O)C1C(=O)CC(C)(O)C(C(=O)OCC)C1c1ccc(OCC)cc1 (stereo unspecified)	.	.	.	.	.	/	/
COc1ccc2oc(C(=O)OCC(=O)Nc3ccccc3)c(C)c2c1	.	.	.	.	.	/	/
CCOC(=O)N1C(=O)C[C@](Sc2ccc(OC)cc2)(C(=O)N2CCN(C(C)=O)CC2)[C@H]1c1ccc(OC)cc1	/	/	.	/	/	/	/
Cc1ccc(NC(=S)Nc2cccc(-c3n[nH]c(=S)o3)c2)cc1	.	.	.	.	37	.	.
COc1ccc(C2CC(c3ccccc3)=NN2C(=O)c2cccs2)cc1 (stereo unspecified)	.	.	.	.	.	/	/
NC(Cc1ccccc1)c1csc(Nc2ccc(C(=O)c3ccccc3)cc2)n1 (stereo unspecified)	.	/	.	.	.	/	/

Compound activity deposited in PubChem by several laboratories.
